# Source: ChEMBL document CHEMBL3227952, “Potential organ- or tumor-imaging agents. 18. Radioiodinated diamines and bisquaternaries” (J Med Chem, 1979)
# How the values were obtained:
# Conditions in all cases: in vivo
# [1] = Drug uptake in Sprague-Dawley rat trachea at 11.7 to 12.3 uCi, iv after 2 hrs by liquid scintillation counting; format: ADME, organism-based
# Outline: (§1)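 ¹²⁵I-labelled bisquaternary dissolved in saline (26 mg/2.0 mL), 9.0–9.5 μCi/mg, given in 0.1 mL via tail vein under ether to adult male Sprague-Dawley rats (200–420 g). Rats were killed by exsanguination under ether at 0.5 or 2 h. Organs were excised, rinsed, blotted and weighed, and duplicate samples were gamma-counted in a well-scintillation counter (87% efficiency). Results are % administered dose/g, mean ± SEM, five rats.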
# [2] = test system: Duodenum; experiment: Drug uptake in Sprague-Dawley rat duodenum at 11.7 to 12.3 uCi, iv after 2 hrs by liquid scintillation counting; format: ADME, organism-based
# Outline: (§2)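 Adult male Sprague-Dawley rats, 200–420 g, fed ad libitum. They got ¹²⁵I-labelled agent in saline (9.0–9.5 µCi/mg), 0.1 mL, by tail vein under ether. Five rats per time point were exsanguinated under ether. Organs were excised, rinsed, blotted and weighed. Duplicate samples were counted in a well-scintillation gamma counter (87% efficiency). Results are % administered dose/g, mean ± SEM.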
# [3] = test system: Thyroid gland; experiment: Drug uptake in Sprague-Dawley rat thyroid at 11.7 to 12.3 uCi, iv after 2 hrs by liquid scintillation counting; format: ADME, organism-based; outline: as §1
# [4] = Drug uptake in Sprague-Dawley rat intervertebral disk at 11.7 to 12.3 uCi, iv after 2 hrs by liquid scintillation counting; format: ADME, organism-based; outline: as §2
# [5] = Drug uptake in Sprague-Dawley rat trachea at 11.7 to 12.3 uCi, iv after 0.5 hrs by liquid scintillation counting; format: ADME, organism-based; outline: as §1
# [6] = test system: Duodenum; experiment: Drug uptake in Sprague-Dawley rat duodenum at 11.7 to 12.3 uCi, iv after 0.5 hrs by liquid scintillation counting; format: ADME, organism-based; outline: as §2
# [7] = test system: Blood; experiment: Drug uptake in Sprague-Dawley rat blood at 11.7 to 12.3 uCi, iv after 0.5 hrs by liquid scintillation counting; format: ADME, organism-based; outline: as §2
# [8] = Drug uptake in Sprague-Dawley rat bone marrow at 11.7 to 12.3 uCi, iv after 0.5 hrs by liquid scintillation counting; format: ADME, organism-based; outline: as §2
# [9] = test system: Pancreas; experiment: Drug uptake in Sprague-Dawley rat pancreas at 11.7 to 12.3 uCi, iv after 2 hrs by liquid scintillation counting; format: ADME, organism-based; outline: as §2
# [10] = test system: Lung; experiment: Drug uptake in Sprague-Dawley rat lung at 11.7 to 12.3 uCi, iv after 2 hrs by liquid scintillation counting; format: ADME, organism-based; outline: as §2
# [11] = test system: Pituitary gland; experiment: Drug uptake in Sprague-Dawley rat pituitary at 11.7 to 12.3 uCi, iv after 2 hrs by liquid scintillation counting; format: ADME, organism-based; outline: as §2
# [12] = Drug uptake in Sprague-Dawley rat diaphragm at 11.7 to 12.3 uCi, iv after 2 hrs by liquid scintillation counting; format: ADME, organism-based; outline: as §2
# [13] = test system: Spleen; experiment: Drug uptake in Sprague-Dawley rat spleen at 11.7 to 12.3 uCi, iv after 2 hrs by liquid scintillation counting; format: ADME, organism-based; outline: as §1
# [14] = test system: Pancreas; experiment: Drug uptake in Sprague-Dawley rat pancreas at 11.7 to 12.3 uCi, iv after 0.5 hrs by liquid scintillation counting; format: ADME, organism-based; outline: as §2
# [15] = test system: Blood; experiment: Drug uptake in Sprague-Dawley rat blood at 11.7 to 12.3 uCi, iv after 2 hrs by liquid scintillation counting; format: ADME, organism-based; outline: as §2
# [16] = Drug uptake in Sprague-Dawley rat bone marrow at 11.7 to 12.3 uCi, iv after 2 hrs by liquid scintillation counting; format: ADME, organism-based; outline: as §2
# [17] = test system: Liver; experiment: Drug uptake in Sprague-Dawley rat liver at 11.7 to 12.3 uCi, iv after 0.5 hrs by liquid scintillation counting; format: ADME, organism-based; outline: as §2
# [18] = test system: Liver; experiment: Drug uptake in Sprague-Dawley rat liver at 11.7 to 12.3 uCi, iv after 2 hrs by liquid scintillation counting; format: ADME, organism-based; outline: as §2
# [19] = Drug uptake in Sprague-Dawley rat meninges at 11.7 to 12.3 uCi, iv after 0.5 hrs by liquid scintillation counting; format: ADME, organism-based; outline: as §2
# [20] = test system: Testes; experiment: Drug uptake in Sprague-Dawley rat testes at 11.7 to 12.3 uCi, iv after 0.5 hrs by liquid scintillation counting; format: ADME, organism-based, Testis; outline: as §1
# [21] = test system: Brain; experiment: Drug uptake in Sprague-Dawley rat brain at 11.7 to 12.3 uCi, iv after 2 hrs by liquid scintillation counting; format: ADME, organism-based; outline: as §2
# [22] = Drug uptake in Sprague-Dawley rat ventricle at 11.7 to 12.3 uCi, iv after 0.5 hrs by liquid scintillation counting; format: ADME, organism-based, Cardiac ventricle; outline: as §1
# [23] = test system: Lung; experiment: Drug uptake in Sprague-Dawley rat lung at 11.7 to 12.3 uCi, iv after 0.5 hrs by liquid scintillation counting; format: ADME, organism-based; outline: as §2
# [24] = test system: Kidney; experiment: Drug uptake in Sprague-Dawley rat kidney at 11.7 to 12.3 uCi, iv after 0.5 hrs by liquid scintillation counting; format: ADME, organism-based; outline: as §2
# [25] = Drug uptake in Sprague-Dawley rat diaphragm at 11.7 to 12.3 uCi, iv after 0.5 hrs by liquid scintillation counting; format: ADME, organism-based; outline: as §2
# [26] = test system: Thyroid gland; experiment: Drug uptake in Sprague-Dawley rat thyroid at 11.7 to 12.3 uCi, iv after 0.5 hrs by liquid scintillation counting; format: ADME, organism-based; outline: as §1
# [27] = test system: Brain; experiment: Drug uptake in Sprague-Dawley rat brain at 11.7 to 12.3 uCi, iv after 0.5 hrs by liquid scintillation counting; format: ADME, organism-based; outline: as §2
# [28] = test system: Adrenal; experiment: Drug uptake in Sprague-Dawley rat adrenal at 11.7 to 12.3 uCi, iv after 2 hrs by liquid scintillation counting; format: ADME, organism-based, Adrenal gland; outline: as §2
# [29] = test system: Adrenal; experiment: Drug uptake in Sprague-Dawley rat adrenal at 11.7 to 12.3 uCi, iv after 0.5 hrs by liquid scintillation counting; format: ADME, organism-based, Adrenal gland; outline: as §2
# [30] = Drug uptake in Sprague-Dawley rat intervertebral disk at 11.7 to 12.3 uCi, iv after 0.5 hrs by liquid scintillation counting; format: ADME, organism-based; outline: as §2
# [31] = Drug uptake in Sprague-Dawley rat ventricle at 11.7 to 12.3 uCi, iv after 2 hrs by liquid scintillation counting; format: ADME, organism-based, Cardiac ventricle; outline: as §1
# [32] = Drug uptake in Sprague-Dawley rat meninges at 11.7 to 12.3 uCi, iv after 2 hrs by liquid scintillation counting; format: ADME, organism-based; outline: as §2
# [33] = Drug uptake in Sprague-Dawley rat auricle at 11.7 to 12.3 uCi, iv after 2 hrs by liquid scintillation counting; format: ADME, organism-based; outline: as §2
# [34] = Drug uptake in Sprague-Dawley rat auricle at 11.7 to 12.3 uCi, iv after 0.5 hrs by liquid scintillation counting; format: ADME, organism-based; outline: as §2
# [35] = test system: Testes; experiment: Drug uptake in Sprague-Dawley rat testes at 11.7 to 12.3 uCi, iv after 2 hrs by liquid scintillation counting; format: ADME, organism-based, Testis; outline: as §1
# [36] = test system: Pituitary gland; experiment: Drug uptake in Sprague-Dawley rat pituitary at 11.7 to 12.3 uCi, iv after 0.5 hrs by liquid scintillation counting; format: ADME, organism-based; outline: as §2
# [37] = test system: Kidney; experiment: Drug uptake in Sprague-Dawley rat kidney at 11.7 to 12.3 uCi, iv after 2 hrs by liquid scintillation counting; format: ADME, organism-based; outline: as §2
# [38] = test system: Spleen; experiment: Drug uptake in Sprague-Dawley rat spleen at 11.7 to 12.3 uCi, iv after 0.5 hrs by liquid scintillation counting; format: ADME, organism-based; outline: as §1
structure (smiles),measurement,setting,value
C[N+](C)(C)Cc1ccc(C[N+](C)(C)C)c([125I])c1.[I-].[I-],Drug uptake,[1],0.089 % ID/g
same,Drug uptake,[2],0.033 % ID/g
same,Drug uptake,[3],0.06 % ID/g
same,Drug uptake,[4],0.087 % ID/g
same,Drug uptake,[5],0.798 % ID/g
same,Drug uptake,[6],0.085 % ID/g
same,Drug uptake,[7],0.277 % ID/g
same,Drug uptake,[8],0.132 % ID/g
same,Drug uptake,[9],0.03 % ID/g
same,Drug uptake,[10],0.087 % ID/g
same,Drug uptake,[11],0.082 % ID/g
same,Drug uptake,[12],0.022 % ID/g
same,Drug uptake,[13],0.094 % ID/g
same,Drug uptake,[14],0.075 % ID/g
same,Drug uptake,[15],0.015 % ID/g
same,Drug uptake,[16],0.078 % ID/g
same,Drug uptake,[17],0.129 % ID/g
same,Drug uptake,[18],0.085 % ID/g
same,Drug uptake,[19],0.467 % ID/g
same,Drug uptake,[20],0.076 % ID/g
same,Drug uptake,[21],0.038 % ID/g
same,Drug uptake,[22],0.121 % ID/g
same,Drug uptake,[23],0.257 % ID/g
same,Drug uptake,[24],3.305 % ID/g
same,Drug uptake,[25],0.08 % ID/g
same,Drug uptake,[26],0.095 % ID/g
same,Drug uptake,[27],0.044 % ID/g
same,Drug uptake,[28],0.043 % ID/g
same,Drug uptake,[29],0.094 % ID/g
same,Drug uptake,[30],0.607 % ID/g
same,Drug uptake,[31],0.018 % ID/g
same,Drug uptake,[32],0.658 % ID/g
same,Drug uptake,[33],0.108 % ID/g
same,Drug uptake,[34],0.203 % ID/g
same,Drug uptake,[35],0.034 % ID/g
same,Drug uptake,[36],0.118 % ID/g
same,Drug uptake,[37],1.834 % ID/g
same,Drug uptake,[38],0.137 % ID/g
